Data set [1] is described as follows: Clearance in Sprague-Dawley rat at 1.06 mg/kg, iv. The class given is ADME, organism-based. Set-up: dose 1.06 mg/kg, route intravenous. The note with it: in vivo. A digest of the protocol: (§1)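 Male SD rats dosed once i.v. or p.o. (n = 8 per route), vehicle 5% ethanol, 10% HPCD, phosphate buffer pH 7.5-8.0. One animal sacrificed at each of 5, 15, 30, 60, 90, 120, 240 and 360 min; EDTA plasma analysed by high turbulence LC-MS/MS. Each data point represents one animal.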

Data set [2] can be described thus: Volume of distribution in Sprague-Dawley rat at 1.06 mg/kg, iv. Set-up: dose 1.06 mg/kg, route intravenous. The note with it: in vivo, read-out: Vss. The class given is ADME, organism-based. A digest of the protocol: (§2)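 Male SD rats received a single p.o. or i.v. dose (n = 8 per route) in 5% ethanol, 10% HPCD and phosphate buffer, pH 7.5-8.0. At 5, 15, 30, 60, 90, 120, 240 and 360 min one rat was sacrificed per time point. EDTA plasma was assayed by high turbulence LC-MS/MS. Cmax and bioavailability were taken from oral dosing; volume of distribution is at steady state.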

Data set [3] can be described thus: Half life in Sprague-Dawley rat at 2.06 mg/kg, po. The class given is ADME, organism-based. The arrangement: dose 2.06 mg/kg, route oral. The note with it: in vivo. A digest of the protocol:
as §1

The target of data set [4] is T1, Peroxisome proliferator-activated receptor alpha (Mus musculus) (UniProt P23204).
T1 sequence (whole entry): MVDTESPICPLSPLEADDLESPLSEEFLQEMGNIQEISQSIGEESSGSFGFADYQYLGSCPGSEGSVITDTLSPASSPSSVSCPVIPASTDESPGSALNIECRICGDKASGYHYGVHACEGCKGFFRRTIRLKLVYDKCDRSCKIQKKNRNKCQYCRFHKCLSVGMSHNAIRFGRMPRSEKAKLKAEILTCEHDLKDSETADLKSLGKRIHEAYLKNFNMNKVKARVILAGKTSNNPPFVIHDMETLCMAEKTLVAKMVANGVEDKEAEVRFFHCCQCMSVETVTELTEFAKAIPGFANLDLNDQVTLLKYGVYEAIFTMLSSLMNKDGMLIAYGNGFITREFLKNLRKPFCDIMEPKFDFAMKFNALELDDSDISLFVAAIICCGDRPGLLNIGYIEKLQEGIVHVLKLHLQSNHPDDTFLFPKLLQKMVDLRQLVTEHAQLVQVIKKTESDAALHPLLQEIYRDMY
Briefly: Agonist activity at mouse PPAR alpha expressed in HEK293 cells up to 30 uM by PPAR-GAL4 transactivation assay. The format is functional, cell-based.

The subject of data set [5] is Mus musculus. The data set is described as follows: Decrease in total cholesterol level in human ApoB100/CETP transgenic mouse at 5 mg/kg, po after 6 weeks relative to control. The class given is functional. The arrangement: scale not given: the % may be the effect or the level left.
Data set [6] concerns Mus musculus. Briefly: Decrease in total cholesterol level in human ApoB100/CETP transgenic mouse at 10 mg/kg, po after 6 weeks relative to control. The class given is functional. Set-up: scale not given: the % may be the effect or the level left.
Data set [7] relates to Mus musculus. Briefly: Increase in total cholesterol level in human ApoB100/CETP transgenic mouse at 20 mg/kg, po after 6 weeks relative to control. The format is functional.
Data set [8] deals with Mus musculus. The data set is described as follows: Increase in HDL level in human ApoB100/CETP transgenic mouse at 5 mg/kg, po after 6 weeks relative to control. The format is functional.
Data set [9] deals with Mus musculus. The data set is described as follows: Decrease in LDL level in human ApoB100/CETP transgenic mouse at 5 mg/kg, po after 6 weeks relative to control. The arrangement: scale not given: the % may be the effect or the level left. The class given is functional.
Data set [10] addresses T2, Peroxisome proliferator-activated receptor alpha (Homo sapiens) (UniProt Q07869).
T2 sequence (whole entry): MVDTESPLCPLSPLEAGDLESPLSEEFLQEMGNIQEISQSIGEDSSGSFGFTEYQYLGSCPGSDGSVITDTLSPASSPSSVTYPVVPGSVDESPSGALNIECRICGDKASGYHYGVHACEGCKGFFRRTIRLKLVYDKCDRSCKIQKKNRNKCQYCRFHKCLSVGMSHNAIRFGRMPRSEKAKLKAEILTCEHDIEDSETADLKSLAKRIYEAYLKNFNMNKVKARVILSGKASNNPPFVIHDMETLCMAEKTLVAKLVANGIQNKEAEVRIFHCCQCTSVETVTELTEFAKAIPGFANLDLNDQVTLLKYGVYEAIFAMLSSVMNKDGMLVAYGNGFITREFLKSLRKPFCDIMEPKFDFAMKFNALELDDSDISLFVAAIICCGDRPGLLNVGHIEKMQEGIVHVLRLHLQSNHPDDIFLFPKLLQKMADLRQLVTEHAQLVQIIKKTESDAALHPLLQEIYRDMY
Briefly: Activity at human liver PPAR alpha expressed in HEK293 cells by GAL4 transactivation assay relative to NNC61-4655. The format is cell-based.

The subject of data set [11] is L6. Briefly: Effect on increase in fatty acid oxidation in rat L6 cells relative to GW-501516. The format is functional. Set-up: concentration or dose not given beside the values. A digest of the protocol: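 Rat L6 myoblasts differentiated 5 days in 2% serum, then treated 42 h with compound (refreshed at 24 h), followed by 6 h with 0.4 mM palmitate containing [9,10-3H]-palmitic acid on 2% fatty-acid-free BSA. Stopped with 10% TCA; released 3H-H2O collected by overnight equilibration at 50 °C and counted.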

Data set [12] can be described thus: Oral bioavailability in Sprague-Dawley rat at 2.06 mg/kg. The class given is ADME, organism-based. The conditions noted are these: in vivo. Summed up: as §2
Data set [13] deals with Mus musculus. Briefly: Decrease in triglycerides level in human ApoB100/CETP transgenic mouse at 5 mg/kg, po after 6 weeks relative to control. The format is functional. Set-up: scale not given: the % may be the effect or the level left.
The test system of data set [14] is Mus musculus. The data set is described as follows: Decrease in triglycerides level in human ApoB100/CETP transgenic mouse at 10 mg/kg, po after 6 weeks relative to control. The class given is functional. The arrangement: scale not given: the % may be the effect or the level left.
The test system of data set [15] is Mus musculus. Briefly: Decrease in triglycerides level in human ApoB100/CETP transgenic mouse at 20 mg/kg, po after 6 weeks relative to control. The format is functional. The arrangement: scale not given: the % may be the effect or the level left.
The subject of data set [16] is Mus musculus. The data set is described as follows: Increase in total ketone bodies level in human ApoB100/CETP transgenic mouse at 5 mg/kg, po after 6 weeks relative to control. The format is functional.
Data set [17] relates to Mus musculus. Briefly: Decrease in glucose level in human ApoB100/CETP transgenic mouse at 10 mg/kg, po after 6 weeks relative to control. Set-up: scale not given: the % may be the effect or the level left. The class given is functional.
Data set [18] concerns Mus musculus. Briefly: Decrease in glucose level in human ApoB100/CETP transgenic mouse at 20 mg/kg, po after 6 weeks relative to control. The format is functional. The arrangement: scale not given: the % may be the effect or the level left.
In data set [19] the test system is Mus musculus. Briefly: Decrease in insulin level in human ApoB100/CETP transgenic mouse at 10 mg/kg, po after 6 weeks by ELISA relative to control. The class given is functional. The arrangement: scale not given: the % may be the effect or the level left. (In general: In an ELISA, binding on a coated surface is turned into a signal by an enzyme label.)
Data set [20] deals with Mus musculus. Briefly: Decrease in HbA1c level in human ApoB100/CETP transgenic mouse at 5 mg/kg, po after 6 weeks relative to control. The class given is functional. The arrangement: scale not given: the % may be the effect or the level left.
Data set [21] relates to Mus musculus. Briefly: Decrease in HbA1c level in human ApoB100/CETP transgenic mouse at 20 mg/kg, po after 6 weeks relative to control. Set-up: scale not given: the % may be the effect or the level left. The class given is functional.

Structures are written as SMILES. The source made the active and inactive calls. No cut-off for these calls is given here.

As to `O=C(O)COc1ccc(SCC=C(c2ccc(Br)cc2)c2ccc(Br)cc2)cc1Cl`, in [1], the clearance was found to be 11.9 mL/min/kg. In addition, the Vd in data set [2] is 0.3 L/kg. The half-life in [3] was 59 min. Also, the outcome in data set [4] was inactive. Besides, the Activity in data set [5] is reported as 19%; in data set [6], 14%; in data set [7] it was 2%; in data set [8] it was 24%; in data set [9], 7%; in [11], 109%. Moreover, the Activity in data set [13] turned out to be 15%; in [14] it was 7%; in data set [15], 5%; in data set [16], 5%; in [17], 2%; in data set [18], 5%. Further, the Activity stood at 8% in [19], 4% in [20] and 12% in data set [21]. The compound also showed an Efficacy in data set [10] above 12%. Further, the bioavailability in data set [12] is 46%.

As usually defined, the clearance is a measure of how efficiently the substance is removed, as volume per time. As usually defined, the half-life is how long it takes for the measured level to halve. As usually defined, the bioavailability is dose-corrected exposure relative to a reference, in per cent.

The values are drawn from ChEMBL document CHEMBL1142981, “Identification and synthesis of a novel selective partial PPARdelta agonist with full efficacy on lipid metabolism in vitro and in vivo” (J Med Chem, 2007).
